Tn7 DDE FP: disrupts Tn7 cyclic peptide binding to fibrin D-Dimer-E complex | P02675 | FP displacement of FITC-Tn7 peptide from fibrin DD(E); 0% = median of compound wells per plate | inhibition, % at 8.3 µM | actives 0.13% (n = 370,000) | AID 720508;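 active means inhibition above the mean of compounds falling within the control limits plus 3 SD of them, cut at about 14% in these data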;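 further: 0% = plate median of compound wells and 100% = 10 µM Aha-Tn7 peptide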
Target sequence (P02675 whole entry, looked up): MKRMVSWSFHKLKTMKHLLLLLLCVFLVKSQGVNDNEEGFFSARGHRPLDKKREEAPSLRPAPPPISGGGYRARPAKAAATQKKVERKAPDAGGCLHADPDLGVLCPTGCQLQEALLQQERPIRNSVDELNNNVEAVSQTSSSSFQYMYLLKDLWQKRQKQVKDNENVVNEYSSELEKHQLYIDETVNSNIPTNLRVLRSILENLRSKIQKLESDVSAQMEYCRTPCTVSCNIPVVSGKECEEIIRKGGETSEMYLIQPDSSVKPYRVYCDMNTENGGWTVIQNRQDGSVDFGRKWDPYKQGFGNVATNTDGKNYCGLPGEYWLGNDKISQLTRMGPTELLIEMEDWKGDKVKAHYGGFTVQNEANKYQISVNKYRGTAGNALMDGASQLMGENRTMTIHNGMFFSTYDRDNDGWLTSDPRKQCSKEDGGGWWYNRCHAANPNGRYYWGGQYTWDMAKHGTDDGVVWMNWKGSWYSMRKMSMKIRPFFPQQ
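Assay system: human fibrin DD(E). Input: DD(E) 2 µM final. Medium: Tris buffer with calcium and detergent, pH 7.8. Compound dosing: single point at 8.3 µM. Timing: 10 min plus 3 h, room temperature. Technique: fluorescence polarization of the labelled Tn7 tracer. Read-out: percent inhibition. Replicates: singlicate testing.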
PLC-beta3 inh: PLC-beta3 (human) inhibition, primary screen; actives 0.18% (n = 370,000); inhibition, % at 12.2 µM; AID 720704; Q01970; Purified PLC-beta3, fluorogenic substrate, fluorescence; in the data active means inhibition above about 11%;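 further: 0% = median of compound wells on plate and 100% = full blocker control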
PLCg1 inh: blocks human PLC-gamma1 enzyme activity; purified PLC-gamma1, fluorogenic substrate, fluorescence; inhibition, % at 12.2 µM; P19174; AID 720700; actives 0.84% (n = 370,000); in the data active means inhibition above about 9.5%
Tn6 DDE FP: disrupts Tn6 cyclic peptide binding to fibrin D-Dimer-E complex; P02675; Fibrin DD(E) TRITC-Tn6 fluorescence polarization displacement; inhibition, % at 8.3 µM; actives 0.21% (n = 370,000); AID 720509;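 active means inhibition above a per-campaign cutoff: mean of compounds within control limits plus 3 SD, cut at about 15% in these data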;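 further: 0% = median of all compound wells on the plate and 100% = blocking peptide control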
ADAM17 inh: ADAM17 inhibition, QFRET primary screen | P78536 | recombinant ADAM17, EDANS/DABCYL FRET peptide cleavage | inhibition, % at 6.95 µM | actives 0.83% (n = 370,000) | AID 720648;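 active means inhibition above the mean of compounds lying between control limits plus 3 SD, set per campaign, cut at about 8.5% in these data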;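 further: 0% = DMSO-only wells as the low control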
ADAM10 inh: inhibitors of human ADAM10; recombinant ADAM10, EDANS/DABCYL FRET peptide cleavage, 3 h; O14672; actives 0.62% (n = 370,000); inhibition, % at 7 µM; AID 720582;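 active means inhibition above a per-campaign cutoff equal to the mean of compounds falling between control-based bounds plus 3 SD, cut at about 20% in these data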;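 further: 0% = DMSO wells while the 100% control is not disclosed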
ADAM10 confirm: confirmation of inhibitors of human ADAM10; shares compounds with ADAM10 inh; ADAM10 QFRET peptide cleavage, EDANS fluorescence; inhibition, % at 6.95 µM; actives 1% (n = 2,100); AID 743208;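 active means inhibition above about 20% chosen separately for each screening run, limit read from the data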;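 further: 0% = DMSO wells and 100% = marimastat wells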
ADAM17 ctr: counter-screen for ADAM10 exosite inhibitors: inhibitors of human ADAM17; shares compounds with ADAM10 inh; ADAM17 QFRET peptide cleavage, EDANS fluorescence; inhibition, % at 6.95 µM; actives 0.5% (n = 2,100); AID 743214;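 active means mean triplicate inhibition above the solvent-only control wells' mean plus 3 SD, cut at about 12% in these data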;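 further: 0% = DMSO wells and 100% = marimastat wells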
An asterisk follows results filed as active; . = not tested or not shown. Only some compounds are listed: those with a hit (about 2.3% of all), similar ones and a draw of the others.

SMILES	Tn7 DDE FP	PLC-beta3 inh	PLCg1 inh	Tn6 DDE FP	ADAM17 inh	ADAM10 inh	ADAM10 confirm	ADAM17 ctr
COc1ccc([C@@H]2[C@@H]3C(=O)N(C(C)(C)C)C(=O)[C@@H]3[C@]3(Cc4ccccc4)C(=O)N(c4ccc(OC)cc4)C(=O)N23)cc1	3	3	3	-9	2	23*	1	0
Cc1[nH]c2ccccc2c1N=Nc1ccccc1F	-4	2	3	-8	8	30*	6	1
COc1cc(/C=N/OCC(=O)Nc2ccc(OC(F)F)cc2)ccc1OCc1ccccc1	-2	-10	-9	-7	1	23*	11	4
CCNC(=S)NNC(=O)CSc1nc2ccccc2c(=O)n1-c1ccc(Cl)cc1	-3	4	3	0	4	10	.	.
COC(=O)[C@H](CC1(c2cn(S(=O)(=O)CC[Si](C)(C)C)c3ccccc23)C(=O)Nc2ccccc21)NC(=O)OC(C)(C)C (some centres undefined)	1	-27	-20	-2	8	16	.	.
COC(=O)[C@]12C[C@H](CC(=O)NCc3cccc4ccccc34)C(=O)N(CCC3=CCCCC3)C1=C[C@H](C(C)C)O[C@@H]2C1CC1	2	1	0	-2	-1	0	.	.
CCN1C=C(Cc2ccccc2C)C2=C(C1)C(c1ccccc1C)C(C#N)=C(N)O2 (centres undefined)	2	-48	-39	6	-8	-26	.	.
Fc1ccc(Cn2ccc3ccc(-c4ccc5ccn(Cc6ccc(F)cc6)c5c4)cc32)cc1	2	-75	-62	1	-15	-47	.	.
CN1C(=O)c2cc(NC(=O)c3ccc(F)cc3)ccc2OC[C@H]2O[C@H](CC(=O)NC3CCC3)CC[C@H]21	6	2	-1	-3	-6	-4	.	.
Cc1ccc(NS(=O)(=O)c2ccc(NC(=O)C(C)Sc3ccc(Cl)cc3)cc2)c(C)c1 (centres undefined)	-6	-104	1	6	8	27*	9	4
Cc1nc2cc(NC(=O)c3ccc(Cl)cc3)ccc2n1C	5	0	7	-6	0	23*	1	0
O=C(CCCC1=NS(=O)(=O)c2ccccc2N1)N1CCN(c2ccccc2Cl)CC1	-8	2	1	-7	-1	3	.	.
C[C@H]1COc2cccc(N3CCCC3)c2S(=O)(=O)N1C	-5	-4	-2	1	-4	-2	.	.
CCc1ccc(/C=C2\SC(=S)N(CCCC(=O)N(CCO)c3ccccc3)C2=O)cc1	0	0	1	-12	4	12	.	.
CSc1ccccc1NC(=O)CO/N=C(\C)c1cc2ccccc2o1	7	1	2	-2	0	2	.	.
Cc1cccc(-c2noc(Cc3ccc(Cl)cc3)n2)c1	-1	0	4	-3	2	20*	4	1
OCCCn1c(CCNc2nc(-c3ccc(F)cc3)cs2)nc2cc(C(F)(F)F)ccc21	2	1	2	-7	7	21*	5	1
CC(C)CC(O)(CC(C)C)c1cn(C(=O)N(c2ccccc2)c2ccccc2)nn1	7	4	1	4	0	3	.	.
COC(=O)[C@]1(CC(C)C)N[C@H](c2ccc(-c3cccc(Cl)c3)cc2)[C@@H]2C(=O)N(C)C(=O)[C@@H]21	4	3	3	-2	6	23*	8	2
Nn1c(SCc2ccc([N+](=O)[O-])cc2)nnc1-c1cc(-c2ccccc2)n[nH]1	6	-1	5	4	-4	-9	.	.
CC(C)C1N=C(NC(=O)OCc2ccccc2)NC1=O (centres undefined) (tested in a mixture with another compound)	6	-1	6	4	-3	-17	.	.
O=C(Nc1ccccc1)c1ccc(-c2ccccc2Cl)o1	-1	-17	-14	-4	4	20*	6	2
O=C(CN1C(=O)NC(Cc2c[nH]c3ccccc23)C1=O)Nc1cccc(S(=O)(=O)N2CCCC2)c1 (centres undefined)	-4	-5	0	0	2	4	.	.
COc1cccc(C(=O)NNC(=O)C(=O)Nc2ccc(C)c(Cl)c2)c1	-4	-13	-7	-10	6	65*	33*	1
Cc1cc(C)c(C)c(S(=O)(=O)Nc2ccc3cn[nH]c3c2)c1C	-5	-6	-3	3	-6	99*	1	1
SMILES	Tn7 DDE FP	PLC-beta3 inh	PLCg1 inh	Tn6 DDE FP	ADAM17 inh	ADAM10 inh	ADAM10 confirm	ADAM17 ctr
C=CCN(Cc1ccccc1)C(C#CC(=C)C)Cc1ccccc1 (centres undefined)	-5	-1	-2	4	-5	-8	.	.
FC(F)(F)c1cc(CCN2C(=S)NC[C@@H]2Cc2ccccc2)cc(C(F)(F)F)c1	3	-5	-3	4	8	27*	12	4
COC(=O)[C@]12C[C@H](CC(=O)NCc3cccc(C(F)(F)F)c3)C(=O)N(Cc3ccc(Cl)cc3Cl)C1=C[C@H](C1CCCC1)O[C@@H]2C	0	3	0	-6	-4	-6	.	.
O=C(CCN1CCN(Cc2ccccc2)CC1)Nc1ccc(OCc2ccccc2)cc1	6	7	7	3	2	21*	4	1
Cc1ccc(NC(=O)c2ccc3c(c2)CCN3S(C)(=O)=O)cc1	-9	-4	-3	-1	-1	-2	.	.
C[C@@H](O)C(C(=O)N1CCNCC1)n1cc([C@@H](N)CCCCN)nn1 (some centres undefined)	-5	8	7	3	3	22*	3	0
CO/N=C/NC(=O)NOCc1ncc(C(F)(F)F)cc1Cl	-10	5	4	-3	5	1	.	.
COc1cccc(NC(=S)NCc2ccc3c(c2)cc(C)n3C)c1	6	-73	-58	10	0	0	.	.
O=C(c1ccccc1O)N1N=C(C(F)(F)F)CC1(O)c1ccc([N+](=O)[O-])cc1 (centres undefined)	0	-2	7	-7	6	27*	1	0
O=c1c2ccccc2c(-c2ccc(O)cc2)nn1-c1cccc(C(F)(F)F)c1	3	-40	-27	-6	12*	21*	6	2

Screens from PubChem BioAssay.
